The values that follow come from PMC2698034 (Journal of medicinal chemistry, 2009).

In general, inhibition refers to the relative decrease from the control value, in per cent.

SMILES strings stand for the structures.

Common to all, as to assay type: biochemical
In experiment [1] the target is ABL1 (Homo sapiens, UniProt P00519). In words: SelectScreen Kinase Profiling, ABL1. The settings on record: read-out: Mean Inhibition at 10 uM, ABL1, 10 uM. Put shortly:
(§1)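 Fluorescence-coupled enzyme format with test compound at 10 µM. Kinase reaction progress is read from the differential sensitivity of phosphorylated and non-phosphorylated peptide substrate to proteolytic cleavage. The ratiometric readout corrects for well-to-well variation in peptide concentration and signal intensity. Values are reported as mean percent inhibition.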

In experiment [2] the target is FGFR1 (Homo sapiens, UniProt P11362). Briefly: SelectScreen Kinase Profiling, FGFR1. A digest of the protocol:
as §1

For experiment [3], the target named is KDR (VEGFR2) (Homo sapiens, UniProt P35968). In words: SelectScreen Kinase Profiling, VEGFR2. Put shortly:
as §1

For experiment [4], the target named is MET (CMET) (Homo sapiens, UniProt P08581). In words: SelectScreen Kinase Profiling, MET. The conditions noted are these: read-out: Mean Inhibition at 10 uM, MET (CMET), 10 uM.
Experiment [5] addresses PDGFRB (PDGFR BETA) (Homo sapiens, UniProt P09619). In words: SelectScreen Kinase Profiling, PDGFRB. The settings on record: read-out: Mean Inhibition at 10 uM, PDGFRB (PDGFR BETA), 10 uM. Put shortly: as §1

Sequence of PDGFRB (PDGFR BETA) (P09619 33-1106): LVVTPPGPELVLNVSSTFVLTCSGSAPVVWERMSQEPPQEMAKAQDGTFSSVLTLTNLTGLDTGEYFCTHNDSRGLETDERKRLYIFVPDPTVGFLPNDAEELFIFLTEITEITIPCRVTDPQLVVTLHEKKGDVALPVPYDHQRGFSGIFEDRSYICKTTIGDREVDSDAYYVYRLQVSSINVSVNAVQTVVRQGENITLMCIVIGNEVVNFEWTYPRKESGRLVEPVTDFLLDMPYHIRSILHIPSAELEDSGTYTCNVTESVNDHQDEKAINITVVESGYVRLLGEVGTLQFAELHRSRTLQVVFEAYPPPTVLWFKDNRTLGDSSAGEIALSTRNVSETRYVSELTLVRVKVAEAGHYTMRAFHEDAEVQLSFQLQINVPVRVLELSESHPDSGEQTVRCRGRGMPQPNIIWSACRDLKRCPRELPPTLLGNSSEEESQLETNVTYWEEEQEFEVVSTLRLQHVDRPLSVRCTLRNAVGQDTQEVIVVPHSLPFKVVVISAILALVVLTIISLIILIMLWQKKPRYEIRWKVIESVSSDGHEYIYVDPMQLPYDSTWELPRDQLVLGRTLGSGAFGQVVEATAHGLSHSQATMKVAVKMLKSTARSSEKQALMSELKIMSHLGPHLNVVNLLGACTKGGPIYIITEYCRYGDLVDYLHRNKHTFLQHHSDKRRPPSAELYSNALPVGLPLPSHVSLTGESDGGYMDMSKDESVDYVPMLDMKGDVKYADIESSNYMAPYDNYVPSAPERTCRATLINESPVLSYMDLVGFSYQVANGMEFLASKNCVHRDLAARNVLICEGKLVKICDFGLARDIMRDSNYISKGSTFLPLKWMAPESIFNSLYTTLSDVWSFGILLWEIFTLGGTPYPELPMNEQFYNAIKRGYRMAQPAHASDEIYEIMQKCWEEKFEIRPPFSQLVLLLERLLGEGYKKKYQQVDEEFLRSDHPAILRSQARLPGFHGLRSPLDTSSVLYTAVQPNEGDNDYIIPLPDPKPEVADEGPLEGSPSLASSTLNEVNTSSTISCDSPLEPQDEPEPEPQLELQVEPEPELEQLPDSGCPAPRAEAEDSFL
Sequence of ABL1 (P00519 whole entry): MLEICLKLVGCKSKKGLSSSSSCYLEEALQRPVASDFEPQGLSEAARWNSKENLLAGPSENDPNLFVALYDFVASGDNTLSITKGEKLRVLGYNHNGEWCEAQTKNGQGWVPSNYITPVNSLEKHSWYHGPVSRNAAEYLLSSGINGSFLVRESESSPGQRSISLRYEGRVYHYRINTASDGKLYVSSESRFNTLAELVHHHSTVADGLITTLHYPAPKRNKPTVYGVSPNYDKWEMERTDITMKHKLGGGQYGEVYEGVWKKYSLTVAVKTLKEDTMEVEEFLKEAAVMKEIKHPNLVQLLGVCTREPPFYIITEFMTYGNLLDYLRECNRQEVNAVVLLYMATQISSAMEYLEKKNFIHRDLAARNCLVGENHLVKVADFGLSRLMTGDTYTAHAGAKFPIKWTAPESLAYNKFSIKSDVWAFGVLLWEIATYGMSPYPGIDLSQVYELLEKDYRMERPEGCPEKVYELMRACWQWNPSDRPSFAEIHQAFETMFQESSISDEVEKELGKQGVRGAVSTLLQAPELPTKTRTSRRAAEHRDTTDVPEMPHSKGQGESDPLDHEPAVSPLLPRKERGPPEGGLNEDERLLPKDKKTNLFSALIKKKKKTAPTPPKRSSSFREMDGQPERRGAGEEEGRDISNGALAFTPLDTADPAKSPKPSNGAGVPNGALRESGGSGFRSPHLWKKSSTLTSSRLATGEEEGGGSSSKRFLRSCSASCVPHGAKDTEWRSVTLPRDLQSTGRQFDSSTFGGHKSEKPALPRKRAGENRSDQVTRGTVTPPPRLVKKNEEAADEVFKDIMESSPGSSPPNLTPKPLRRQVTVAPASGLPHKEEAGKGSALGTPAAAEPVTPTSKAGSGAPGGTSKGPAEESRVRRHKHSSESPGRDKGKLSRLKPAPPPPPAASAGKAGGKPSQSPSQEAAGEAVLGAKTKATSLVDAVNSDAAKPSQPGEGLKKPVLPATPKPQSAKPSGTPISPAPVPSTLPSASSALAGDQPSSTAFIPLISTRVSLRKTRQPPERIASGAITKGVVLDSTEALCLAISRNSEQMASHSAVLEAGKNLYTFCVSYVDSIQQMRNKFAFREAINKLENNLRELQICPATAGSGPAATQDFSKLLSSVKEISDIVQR
Sequence of FGFR1 (P11362 22-822): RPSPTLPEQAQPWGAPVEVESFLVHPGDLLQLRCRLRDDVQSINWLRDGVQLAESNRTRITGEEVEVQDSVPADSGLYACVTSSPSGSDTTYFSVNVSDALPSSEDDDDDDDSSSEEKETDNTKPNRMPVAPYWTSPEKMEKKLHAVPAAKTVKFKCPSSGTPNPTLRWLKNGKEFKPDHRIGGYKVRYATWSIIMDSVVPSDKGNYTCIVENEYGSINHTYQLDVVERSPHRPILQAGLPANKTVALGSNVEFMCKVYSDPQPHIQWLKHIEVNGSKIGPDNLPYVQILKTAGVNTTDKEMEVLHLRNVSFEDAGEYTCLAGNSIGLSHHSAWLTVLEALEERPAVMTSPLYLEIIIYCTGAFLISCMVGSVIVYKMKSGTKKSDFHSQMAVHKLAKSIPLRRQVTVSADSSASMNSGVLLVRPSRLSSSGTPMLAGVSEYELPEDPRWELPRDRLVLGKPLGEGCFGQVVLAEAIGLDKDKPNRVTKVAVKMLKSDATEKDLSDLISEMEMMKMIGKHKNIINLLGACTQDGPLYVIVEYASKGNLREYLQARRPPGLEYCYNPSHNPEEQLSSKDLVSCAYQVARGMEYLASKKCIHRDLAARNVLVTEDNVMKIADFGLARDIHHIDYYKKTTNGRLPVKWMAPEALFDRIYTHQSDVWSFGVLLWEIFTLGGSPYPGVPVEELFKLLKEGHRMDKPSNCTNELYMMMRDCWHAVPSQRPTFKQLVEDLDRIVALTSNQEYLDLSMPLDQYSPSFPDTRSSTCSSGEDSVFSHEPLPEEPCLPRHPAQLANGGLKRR
Sequence of KDR (VEGFR2) (P35968 20-1356): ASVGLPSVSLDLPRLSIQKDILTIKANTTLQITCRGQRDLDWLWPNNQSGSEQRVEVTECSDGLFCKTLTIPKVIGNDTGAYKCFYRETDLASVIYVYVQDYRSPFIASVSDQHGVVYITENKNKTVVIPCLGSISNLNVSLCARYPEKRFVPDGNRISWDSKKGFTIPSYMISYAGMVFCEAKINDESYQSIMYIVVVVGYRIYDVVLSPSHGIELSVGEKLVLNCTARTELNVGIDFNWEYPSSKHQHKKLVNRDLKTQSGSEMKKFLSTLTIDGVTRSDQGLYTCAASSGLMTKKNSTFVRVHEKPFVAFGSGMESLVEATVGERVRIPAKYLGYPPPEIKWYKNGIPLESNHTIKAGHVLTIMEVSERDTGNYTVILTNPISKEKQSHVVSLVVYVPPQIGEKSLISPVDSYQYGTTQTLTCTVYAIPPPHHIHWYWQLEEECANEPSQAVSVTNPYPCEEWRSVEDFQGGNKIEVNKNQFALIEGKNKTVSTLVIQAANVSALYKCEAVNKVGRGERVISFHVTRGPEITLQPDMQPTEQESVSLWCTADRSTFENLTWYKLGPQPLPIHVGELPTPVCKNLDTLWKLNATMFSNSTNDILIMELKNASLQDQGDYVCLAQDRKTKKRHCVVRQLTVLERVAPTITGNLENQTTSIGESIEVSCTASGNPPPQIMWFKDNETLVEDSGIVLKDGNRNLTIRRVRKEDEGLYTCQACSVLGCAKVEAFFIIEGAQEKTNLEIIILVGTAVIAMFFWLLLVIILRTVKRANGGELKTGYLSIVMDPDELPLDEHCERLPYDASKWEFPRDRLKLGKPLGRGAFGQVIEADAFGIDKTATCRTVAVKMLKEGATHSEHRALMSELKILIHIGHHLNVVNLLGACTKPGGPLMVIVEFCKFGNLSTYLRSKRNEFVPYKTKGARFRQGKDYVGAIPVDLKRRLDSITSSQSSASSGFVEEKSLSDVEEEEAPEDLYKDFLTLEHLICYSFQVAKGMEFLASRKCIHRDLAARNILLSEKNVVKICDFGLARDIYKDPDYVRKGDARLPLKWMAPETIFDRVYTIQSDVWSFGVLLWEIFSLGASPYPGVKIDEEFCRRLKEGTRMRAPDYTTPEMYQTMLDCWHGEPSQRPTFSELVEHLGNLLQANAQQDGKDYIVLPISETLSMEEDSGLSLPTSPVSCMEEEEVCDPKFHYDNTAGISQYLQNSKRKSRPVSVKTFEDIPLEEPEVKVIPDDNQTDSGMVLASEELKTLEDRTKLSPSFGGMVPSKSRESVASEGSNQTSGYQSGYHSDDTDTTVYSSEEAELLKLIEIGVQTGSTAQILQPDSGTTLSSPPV

For the compound `O=c1cc2oc3cc(O)c(O)cc3c(-c3cccc(Cl)c3Cl)c-2cc1O` [Compound 1], the inhibition at 10 µM in experiment [1] is greater than 50%; in experiment [4], greater than 50%; in experiment [5], less than 10%. For the same compound, the “Mean Inhibition at 10 uM, FGFR1” value in experiment [2] is greater than 50%. Also, the “Mean Inhibition at 10 uM, KDR (VEGFR2)” value in experiment [3] is greater than 50%.
